Data reported in paper PMC3269097 (Journal of Medicinal Chemistry, 2011).
pIC50: −log10 of the molar value.

Key:
[1] = molecular target: GluN1a/GluN2C NMDAR (Rattus norvegicus, UniProt P35439+Q00961); type: cell-based
[2] = molecular target: GluN1a/GluN2D NMDAR (Rattus norvegicus, UniProt P35439+Q62645); type: cell-based
[3] = molecular target: GluN1a/GluN2B NMDAR (Rattus norvegicus, UniProt P35439+Q00960); type: cell-based
[4] = molecular target: GluN1a/GluN2A NMDAR (Rattus norvegicus, UniProt P35439+Q00959); type: cell-based
[5] = system: AMPARs; conditions: competition binding assays; ref [5c]; cited from earlier work
[6] = molecular target: human GluK2 (Homo sapiens, UniProt Q13002); type: cell-based; conditions: tested at a concentration of 100 μM
Sequence of human GluK2 (Q13002 32-908): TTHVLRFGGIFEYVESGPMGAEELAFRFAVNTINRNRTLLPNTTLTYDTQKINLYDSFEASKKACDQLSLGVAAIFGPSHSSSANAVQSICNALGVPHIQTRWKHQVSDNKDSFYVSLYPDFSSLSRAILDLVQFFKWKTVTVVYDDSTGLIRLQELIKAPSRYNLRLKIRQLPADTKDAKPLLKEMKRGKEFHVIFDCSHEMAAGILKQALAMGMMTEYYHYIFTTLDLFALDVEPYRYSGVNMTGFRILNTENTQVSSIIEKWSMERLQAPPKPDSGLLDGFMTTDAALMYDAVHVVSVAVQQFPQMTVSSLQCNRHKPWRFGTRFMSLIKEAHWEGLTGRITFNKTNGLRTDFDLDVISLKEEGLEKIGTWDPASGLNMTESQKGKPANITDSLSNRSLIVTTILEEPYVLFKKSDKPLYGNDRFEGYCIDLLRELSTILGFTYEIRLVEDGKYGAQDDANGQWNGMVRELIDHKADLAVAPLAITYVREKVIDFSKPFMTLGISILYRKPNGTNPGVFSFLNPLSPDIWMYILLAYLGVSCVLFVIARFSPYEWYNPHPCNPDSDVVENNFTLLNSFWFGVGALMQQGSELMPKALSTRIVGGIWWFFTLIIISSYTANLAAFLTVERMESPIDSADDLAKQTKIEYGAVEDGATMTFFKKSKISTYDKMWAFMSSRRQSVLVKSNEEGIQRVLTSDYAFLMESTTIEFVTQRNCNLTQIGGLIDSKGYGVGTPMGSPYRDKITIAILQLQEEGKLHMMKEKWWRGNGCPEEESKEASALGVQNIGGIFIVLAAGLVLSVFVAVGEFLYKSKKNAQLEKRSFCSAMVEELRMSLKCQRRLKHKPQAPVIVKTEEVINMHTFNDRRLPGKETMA
How it was run: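 HEK293 cells stably expressing homomeric human GluK2(Q), passaged no more than 20 times. Ca2+ influx read by fluorescence plate reader with concanavalin A present. Test compound is added over a range of concentrations, then L-glutamate plus antagonist (final glutamate 10 μM). Curves are fitted with slope fixed at 1 and top/bottom fixed at 100%/0% inhibition. KB is derived from IC50 by Cheng-Prusoff.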

[7] = molecular target: T1, human GluK1 (Homo sapiens, UniProt P39086); type: cell-based; conditions: from KB values
T1 sequence (P39086 31-905 isoform P39086-2 limits assumed): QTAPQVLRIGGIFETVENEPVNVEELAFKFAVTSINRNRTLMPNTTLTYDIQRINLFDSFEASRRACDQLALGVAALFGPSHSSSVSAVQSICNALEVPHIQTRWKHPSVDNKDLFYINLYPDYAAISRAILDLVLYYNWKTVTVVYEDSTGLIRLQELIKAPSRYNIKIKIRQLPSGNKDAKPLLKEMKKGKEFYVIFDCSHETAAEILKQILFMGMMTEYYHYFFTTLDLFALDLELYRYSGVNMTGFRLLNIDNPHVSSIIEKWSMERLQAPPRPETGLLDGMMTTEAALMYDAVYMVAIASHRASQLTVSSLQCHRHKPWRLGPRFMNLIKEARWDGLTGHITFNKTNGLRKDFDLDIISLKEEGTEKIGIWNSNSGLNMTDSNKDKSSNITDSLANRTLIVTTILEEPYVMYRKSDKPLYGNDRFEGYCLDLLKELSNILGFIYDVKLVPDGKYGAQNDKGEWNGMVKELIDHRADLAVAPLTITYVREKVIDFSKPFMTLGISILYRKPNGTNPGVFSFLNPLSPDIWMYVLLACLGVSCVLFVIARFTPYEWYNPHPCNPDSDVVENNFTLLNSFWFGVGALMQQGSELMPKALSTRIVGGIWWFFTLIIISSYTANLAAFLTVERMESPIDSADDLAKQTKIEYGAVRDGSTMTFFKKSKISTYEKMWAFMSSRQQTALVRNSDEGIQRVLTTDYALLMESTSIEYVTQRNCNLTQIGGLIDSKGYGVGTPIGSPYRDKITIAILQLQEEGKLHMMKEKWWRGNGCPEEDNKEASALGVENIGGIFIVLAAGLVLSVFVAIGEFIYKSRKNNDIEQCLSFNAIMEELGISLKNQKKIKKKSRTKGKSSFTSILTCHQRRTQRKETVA

[8] = molecular target: GluN1a/GluN2D NMDAR (Rattus norvegicus, UniProt Q62645); type: cell-based
Sequence of GluN1a/GluN2D NMDAR (Rattus norvegicus, UniProt Q62645) (Q62645 28-1323, other chains not shown): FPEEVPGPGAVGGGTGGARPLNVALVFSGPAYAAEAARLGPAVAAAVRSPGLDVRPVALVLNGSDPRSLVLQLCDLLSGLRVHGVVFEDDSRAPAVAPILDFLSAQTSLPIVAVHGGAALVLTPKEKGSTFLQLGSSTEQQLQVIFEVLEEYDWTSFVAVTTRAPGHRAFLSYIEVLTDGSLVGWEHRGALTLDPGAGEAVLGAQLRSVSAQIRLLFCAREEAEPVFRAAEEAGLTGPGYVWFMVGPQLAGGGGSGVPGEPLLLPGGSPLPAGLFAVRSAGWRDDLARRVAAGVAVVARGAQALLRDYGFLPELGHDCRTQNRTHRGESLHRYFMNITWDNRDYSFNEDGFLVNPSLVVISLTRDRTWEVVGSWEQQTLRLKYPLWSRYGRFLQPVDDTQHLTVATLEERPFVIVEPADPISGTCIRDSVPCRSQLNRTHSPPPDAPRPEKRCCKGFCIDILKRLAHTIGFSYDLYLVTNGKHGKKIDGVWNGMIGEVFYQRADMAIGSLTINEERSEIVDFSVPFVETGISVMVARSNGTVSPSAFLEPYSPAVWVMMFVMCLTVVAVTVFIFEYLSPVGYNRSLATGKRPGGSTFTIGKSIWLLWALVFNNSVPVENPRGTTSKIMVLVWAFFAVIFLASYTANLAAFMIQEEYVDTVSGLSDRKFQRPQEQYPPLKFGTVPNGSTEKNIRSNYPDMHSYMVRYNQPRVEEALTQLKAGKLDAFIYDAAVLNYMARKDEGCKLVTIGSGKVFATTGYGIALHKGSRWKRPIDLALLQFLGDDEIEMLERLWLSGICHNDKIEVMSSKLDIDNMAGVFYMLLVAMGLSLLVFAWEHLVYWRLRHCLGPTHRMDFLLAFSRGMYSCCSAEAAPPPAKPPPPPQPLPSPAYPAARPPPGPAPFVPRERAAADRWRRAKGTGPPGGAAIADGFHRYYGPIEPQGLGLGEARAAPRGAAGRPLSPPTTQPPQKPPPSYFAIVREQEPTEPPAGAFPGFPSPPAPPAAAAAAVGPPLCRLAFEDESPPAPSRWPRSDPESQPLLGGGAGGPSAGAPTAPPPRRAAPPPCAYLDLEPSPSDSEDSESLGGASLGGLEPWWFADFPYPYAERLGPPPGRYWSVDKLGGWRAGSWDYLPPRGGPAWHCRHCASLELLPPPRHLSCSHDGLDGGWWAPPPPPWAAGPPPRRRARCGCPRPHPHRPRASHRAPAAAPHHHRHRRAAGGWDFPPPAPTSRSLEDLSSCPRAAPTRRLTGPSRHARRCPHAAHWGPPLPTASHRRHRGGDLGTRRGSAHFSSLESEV

[9] = molecular target: wildtype (WT) GluK3 (Homo sapiens, UniProt Q13003); experiment: [3H]kainate competition binding to wildtype GluK3 membranes; conditions: 18i 100 μM, 300 μM, 1 mM; 20 nM [3H]kainate
How it was run: (§1)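 Filtration binding on human GluK3a membranes. Wildtype comes from stably transfected HEK293 (hygromycin); the A660S mutant is transiently PEI-transfected for 48 h. Membranes are prepared by hypotonic sonication and washed in 50 mM Tris-citrate pH 7.4. Assay uses 20 nM [3H]kainate, with 1 mM kainate defining non-specific binding. Test compound at 100 μM, 300 μM and 1 mM; three experiments in triplicate.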

[10] = molecular target: T1, human GluK1; experiment: Electrophysiological assay; type: cell-based; conditions: electrophysiological assays
How it was run: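 Whole-cell patch clamp at −70 mV on HEK293 cells stably expressing homomeric human GluK1 or GluK3. Cells are bathed in HBS pH 7.4 at 20°C and lifted into a piezo-driven theta tube. 30 mM glutamate is applied for 100 ms every 20 s. Antagonist is added to both barrels for about 2 min, giving 5 concentrations per cell, each averaged over 6 sweeps. IC50 values are reported with 95% confidence intervals.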

[11] = system: male Wistar rats with partial saphenous nerve ligation injury (PSNI); experiment: Nociceptive behaviour in rats, partial saphenous nerve ligation injury; type: in vivo, rat
How it was run: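 Male Wistar rats (~250 g) habituated to testing, tested before saphenous nerve injury. Test compound or vehicle given i.p. (n=5/group), testing starts 15 min later. Von Frey hairs applied to the plantar hindpaw (≤5 s, five times per paw, both paws); thresholds taken from stimulus-response curves. Radiant-heat withdrawal latency is the mean of three stimulations per paw.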

[12] = molecular target: GluK3 A660S mutant receptor (Homo sapiens, UniProt Q13003, A691S); experiment: [3H]kainate competition binding to GluK3 A660S mutant membranes; conditions: 18i 100 μM, 300 μM, 1 mM; 20 nM [3H]kainate; compared with wild type
How it was run: as §1

[13] = system: native AMPARs; type: cell-based, rat; conditions: 100 μM, n=4
How it was run: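 Field EPSPs in transverse rat hippocampal slices (400 μm), perfused at 29°C. Mossy fibers stimulated via the dentate granule cell layer every 60 s. Responses averaged every 2 min and measured as 20–80% slope. Test compound at 100 μM perfused for 30 min. Results expressed as % of control slope, mean ± s.e.m., n=4, compared by Student's t test.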

[14] = molecular target: GluN1a/GluN2B NMDAR (Rattus norvegicus, UniProt Q00960); type: cell-based; conditions: at a concentration of 100 μM
[15] = molecular target: GluN1a/GluN2A NMDAR (Rattus norvegicus, UniProt Q00959); type: cell-based; conditions: at a concentration of 100 μM
[16] = Solubility observations; type: physicochemical; conditions: for water solubility: at higher concentrations

Sequence of GluN1a/GluN2C NMDAR (Q00961 20-1237, other chains not shown): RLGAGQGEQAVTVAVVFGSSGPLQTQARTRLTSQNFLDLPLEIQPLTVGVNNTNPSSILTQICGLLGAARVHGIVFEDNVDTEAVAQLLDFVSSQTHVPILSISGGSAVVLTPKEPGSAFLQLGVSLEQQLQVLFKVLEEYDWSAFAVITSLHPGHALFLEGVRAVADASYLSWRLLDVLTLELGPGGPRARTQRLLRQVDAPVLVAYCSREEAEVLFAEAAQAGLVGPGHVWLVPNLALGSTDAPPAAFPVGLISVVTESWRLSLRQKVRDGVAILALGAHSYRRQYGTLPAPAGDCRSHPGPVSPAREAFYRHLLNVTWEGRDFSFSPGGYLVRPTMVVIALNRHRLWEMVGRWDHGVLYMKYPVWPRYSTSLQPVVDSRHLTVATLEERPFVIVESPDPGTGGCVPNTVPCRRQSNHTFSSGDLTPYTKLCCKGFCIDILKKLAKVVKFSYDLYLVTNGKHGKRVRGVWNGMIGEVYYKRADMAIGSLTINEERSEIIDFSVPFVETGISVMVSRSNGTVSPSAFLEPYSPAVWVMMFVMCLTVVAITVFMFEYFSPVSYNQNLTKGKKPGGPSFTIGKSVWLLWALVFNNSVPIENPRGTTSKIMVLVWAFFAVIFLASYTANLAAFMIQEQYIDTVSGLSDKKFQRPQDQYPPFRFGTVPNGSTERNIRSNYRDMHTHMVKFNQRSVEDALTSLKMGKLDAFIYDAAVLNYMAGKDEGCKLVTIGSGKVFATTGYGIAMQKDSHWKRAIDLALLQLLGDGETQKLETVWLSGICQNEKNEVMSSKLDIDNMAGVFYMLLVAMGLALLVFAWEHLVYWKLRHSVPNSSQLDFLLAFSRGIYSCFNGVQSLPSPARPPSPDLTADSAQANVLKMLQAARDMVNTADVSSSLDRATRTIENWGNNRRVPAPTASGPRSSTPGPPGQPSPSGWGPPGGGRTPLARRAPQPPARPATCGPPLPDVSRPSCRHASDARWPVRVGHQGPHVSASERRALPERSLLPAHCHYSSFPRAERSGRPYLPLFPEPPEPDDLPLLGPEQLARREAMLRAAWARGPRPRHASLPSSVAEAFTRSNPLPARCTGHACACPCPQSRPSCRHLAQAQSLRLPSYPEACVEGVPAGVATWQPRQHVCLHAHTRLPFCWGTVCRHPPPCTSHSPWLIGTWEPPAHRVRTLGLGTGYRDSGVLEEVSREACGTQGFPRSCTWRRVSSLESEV
Sequence of GluN1a/GluN2D NMDAR (Rattus norvegicus, UniProt P35439+Q62645) (Q62645 28-1323, other chains not shown): as the sequence (Q62645 28-1323, other chains not shown) above

**Q.** With `O=C(O)c1ccc2cc(C(=O)N3CCN[C@H](C(=O)O)[C@@H]3C(=O)O)ccc2c1` [Compound 19] as the compound, how does the pIC50 [1] read?
**A.** The pIC50 was < 4.00.

**Q.** What about the pIC50 [2] of the same compound?
**A.** The pIC50 was < 4.00.

**Q.** What about the pIC50 [3] of the same compound?
**A.** The pIC50 was < 4.00.

**Q.** And the pIC50 [4]?
**A.** Its pIC50 is < 4.00.

**Q.** Which “inhibition of [3H]AMPA binding” value [5] does the source give for `O=C(O)[C@H]1NCCN(C(=O)c2ccc3cc(Br)c4ccccc4c3c2)[C@H]1C(=O)O` (relative stereo) [Compound 18h, (2R*,3S*)-1-(9-Bromophenanthrene-3-carbonyl)piperazine-2,3-dicarboxylic acid] here?
**A.** The value was “only very weak inhibitors”.

**Q.** With `O=C(O)[C@H]1NCCN(C(=O)c2ccc3c(ccc4cc(Br)ccc43)c2)[C@H]1C(=O)O` [Compound 34e] as the compound, how does the GluK2 antagonist activity [6] read?
**A.** The GluK2 antagonist activity was “no GluK2 antagonist activity”.

**Q.** For `O=C(O)C1NCCN(C(=O)c2ccc3c(ccc4ccccc43)c2)C1C(=O)O` (stereo not drawn) [(±)-4], which GluK2 antagonist activity [6] is on record?
**A.** The GluK2 antagonist activity was “no GluK2 antagonist activity”.

**Q.** For `O=C(O)[C@H]1NCCN(C(=O)c2ccc(-c3ccccc3)cc2)[C@H]1C(=O)O` [Compound 34b], which GluK2 antagonist activity [6] is on record?
**A.** Its GluK2 antagonist activity is “no GluK2 antagonist activity”.

**Q.** With `O=C(O)[C@@H]1[C@H](C(=O)O)NCCN1C(=O)c1ccc2c(ccc3ccccc32)c1` [(−)-4, (−)-1-(Phenanthrene-2-carbonyl)piperazine-2,3-dicarboxylic acid] as the compound, how does the GluK2 antagonist activity [6] read?
**A.** Its GluK2 antagonist activity is “no GluK2 antagonist activity”.

**Q.** What about the “fold higher affinity for GluK1 than the (+)-4 enantiomer” value [7] of the same compound?
**A.** Its value is 27 fold.

**Q.** Which “fold lower affinity for GluK1 compared to (±)-4” value (“fold lower affinity … (±)-4” for short) [7] does the source give for `O=C(O)[C@@H]1NCCN(C(=O)c2ccc3c(ccc4ccccc43)c2)[C@H]1C(=O)O` [Compound 34d] here?
**A.** The value was 8 fold.

**Q.** With `O=C(O)[C@H]1NCCN(C(=O)c2ccc(CCc3ccccc3)cc2)[C@H]1C(=O)O` [Compound 21] as the compound, how does the pIC50 [1] read?
**A.** The pIC50 was < 4.00.

**Q.** What about the pIC50 [2] of the same compound?
**A.** Its pIC50 is < 4.00.

**Q.** What about the “antagonism of GluN2D” value ([8]; at a concentration of 100 μM) of the same compound?
**A.** The value was ~ 10%.

**Q.** What about the pIC50 [3] of the same compound?
**A.** The pIC50 was < 4.00.

**Q.** And the pIC50 [4]?
**A.** The pIC50 was < 4.00.

**Q.** And the “fold lower affinity for GluK1 compared to 34b” value [7]?
**A.** The value was “approximately 2 fold”.

**Q.** And the “fold lower affinity … (±)-4” value [7]?
**A.** The value was 9 fold.

**Q.** With `O=C(O)[C@H]1NCCN(C(=O)c2ccc3cc(I)ccc3c2)[C@H]1C(=O)O` (relative stereo) [Compound 18c, (2R*,3S*)-1-(6-Iodonaphthalene-2-carbonyl)piperazine-2,3-dicarboxylic acid] as the compound, how does the GluK2 antagonist activity [6] read?
**A.** The GluK2 antagonist activity was “no GluK2 antagonist activity”.

**Q.** With `O=C(O)C1NCCN(C(=O)c2ccc3c(ccc4ccccc43)c2)C1C(=O)O` (single isomer, unassigned; (+)) [(+)-4, (+)-1-(Phenanthrene-2-carbonyl)piperazine-2,3-dicarboxylic acid] as the compound, how does the “fold lower affinity for GluN2D than the (−)-4 isomer” value [8] read?
**A.** The value was 50 fold.

**Q.** With `O=C(O)[C@H]1NCCN(C(=O)c2ccc3c(c2)CCc2ccccc2-3)[C@H]1C(=O)O` [Compound 34g] as the compound, how does the GluK2 antagonist activity [6] read?
**A.** Its GluK2 antagonist activity is “no GluK2 antagonist activity”.

**Q.** For `O=C(O)[C@H]1NCCN(C(=O)c2ccc(C#Cc3ccccc3)cc2)[C@H]1C(=O)O` [Compound 18k], which “inhibition of [3H]AMPA binding” value [5] is on record?
**A.** The value was “only very weak inhibitors”.

**Q.** What about the GluK2 antagonist activity [6] of the same compound?
**A.** Its GluK2 antagonist activity is “no GluK2 antagonist activity”.

**Q.** For `O=C(O)[C@H]1NCCN(C(=O)c2ccc3ccc4ccccc4c3c2)[C@H]1C(=O)O` [Compound 5], which “inhibition of [3H]AMPA binding” value [5] is on record?
**A.** Its value is “only very weak inhibitors”.

**Q.** And the “selectivity for GluN2D versus GluK1” value ([8]; GluN2D Ki versus GluK1 KB)?
**A.** Its value is “around 10 fold”.

**Q.** And the GluK2 antagonist activity [6]?
**A.** The GluK2 antagonist activity was “no GluK2 antagonist activity”.

**Q.** With `O=C(O)[C@H]1NCCN(C(=O)c2ccc3cc(I)c4ccccc4c3c2)[C@H]1C(=O)O` (relative stereo) [Compound 18i, (2R*,3S*)-1-(9-Iodophenanthrene-3-carbonyl)piperazine-2,3-dicarboxylic acid] as the compound, how does the “inhibition of [3H]kainate binding to wild type GluK3” value [9] read?
**A.** Its value is “low binding affinity”.

**Q.** And the “fold lower IC50 for GluK1 versus GluK3” value [10]?
**A.** Its value is > 100 fold.

**Q.** What about the “thermal withdrawal latency to radiant heat” value ([11]; 30 mg/kg i.p., acute, day 7 after PSNI, n=5 per group) of the same compound?
**A.** Its value is “increased thermal withdrawal latency in these animals above baseline values”.

**Q.** What about the “mechanical withdrawal threshold (mechanical allodynia)” value ([11]; 30 mg/kg i.p., acute, day 7 after PSNI, versus vehicle, n=5 per group) of the same compound?
**A.** Its value is “completely reversed the drop in mechanical withdrawal threshold”.

**Q.** And the “antinociceptive effects in normal animals” value ([11]; normal animals before nerve injury (not shown))?
**A.** Its value is “exerted antinociceptive effects”.

**Q.** What about the “inhibition of [3H]kainate binding to A660S point mutant of GluK3” value [12] of the same compound?
**A.** Its value is “more potently inhibited”.

**Q.** What about the “AMPAR mediated fEPSP response in the presence of compound, % of slope” value ([13]; 30 min perfusion, control 100 ± 2%, mean ± s.e.m.) of the same compound?
**A.** The value was 99 ± 2%.

**Q.** What about the “antagonist activity on AMPAR mediated EPSPs in CA3 region of the hippocampus” value [13] of the same compound?
**A.** Its value is “no antagonist activity”.

**Q.** And the “fold higher affinity for GluK1 compared to 18c” value [7]?
**A.** Its value is 1.7 fold.

**Q.** For `O=C(O)[C@H]1NCCN(Cc2ccc3c(ccc4ccccc43)c2)[C@H]1C(=O)O` [Compound 34f], which “fold lower affinity … (±)-4” value [7] is on record?
**A.** The value was 5 fold.

**Q.** With `O=C(O)[C@H]1NCCN(C(=O)c2ccc3cc(-c4ccccc4)ccc3c2)[C@H]1C(=O)O` (relative stereo) [Compound 18d, (2R*,3S*)-1-(6-Phenylnaphthalene-2-carbonyl)piperazine-2,3-dicarboxylic acid] as the compound, how does the pIC50 [3] read?
**A.** Its pIC50 is < 4.00.

**Q.** What about the “antagonism of GluN2B” value [14] of the same compound?
**A.** Its value is 30–37%.

**Q.** And the “antagonism of GluN2A” value [15]?
**A.** Its value is 30–37%.

**Q.** What about the pIC50 [4] of the same compound?
**A.** The pIC50 was < 4.00.

**Q.** What about the GluK2 antagonist activity [6] of the same compound?
**A.** Its GluK2 antagonist activity is “no GluK2 antagonist activity”.

**Q.** What about the “solubility in electrophysiological recording buffer” value ([16]; 300 μM, room temperature, visible light scattering) of the same compound?
**A.** The value was “insoluble at high concentrations”.

**Q.** What about the water solubility [16] of the same compound?
**A.** Its water solubility is “poor water solubility”.

**Q.** With `O=C(O)c1ccc(-c2ccc(C(=O)N3CCN[C@H](C(=O)O)[C@@H]3C(=O)O)cc2)cc1` [Compound 20] as the compound, how does the pIC50 [1] read?
**A.** Its pIC50 is < 4.00.

**Q.** What about the pIC50 [3] of the same compound?
**A.** The pIC50 was < 4.00.

**Q.** And the water solubility [16]?
**A.** Its water solubility is “poor water solubility”.

**Q.** What about the “fold lower affinity for GluK1 compared to 34b” value [7] of the same compound?
**A.** The value was 5 fold.

**Q.** What does the source list for `O=C(O)[C@H]1NCCN(C(=O)c2ccc(/N=N/c3ccccc3)cc2)[C@H]1C(=O)O` [Compound 18l]?
**A.** inhibition of [3H]AMPA binding [5]: only very weak inhibitors; GluK2 antagonist activity [6]: no GluK2 antagonist activity
